CRFR2-BP ag: agonists of human CRF-binding protein/CRF-R2 receptor complex | HEK293 CRF-R2/CRF-BP, calcium dye fluorescence (FLIPR); percent of saturating CRF peptide response | activation, % at 13.2 µM | hit rate 0.46% among 350,000 | AID 588473;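 active = activation of at least 50%, plus an integration ratio under a set limit after plate pattern correction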;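 also: plate controls were neutral control wells without compound for no effect and CRF at EC100 for full effect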
H9c2 protect: protects H9c2 cardiomyocytes from peroxide injury; protection from H2O2 cell death, % at 20 µM; H2O2 injury protection, ATPLite, 2 h; hit rate 0.63% among 360,000; AID 588492;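 active = compounds giving at least 50% protection of heart cells from peroxide-induced death in the single-dose screen, raw or plate-pattern-corrected value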;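 also: 0% = DMSO wells with peroxide and 100% = DMSO wells without peroxide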
beta cell repl: MIN6 beta-cell proliferation induction; proliferation, % at 10 µM; hit rate 0.29% among 330,000; AID 2380; MIN6 cells proliferation, ATPlite luminescence, 48 h; cells starved in 0.2% serum; 100% = growth in 10% serum;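 active = compounds whose signal lies at least 3.5 SD above the mean of all wells on their plate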;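 also: 0% = DMSO-treated cells in low-serum medium and 100% = 10% serum control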
iPSC survival up: increases survival of single human iPS cells; survival enhancement, % at 20 µM; hiPSC single-cell survival, ATPlite luminescence; 100% = ROCK inhibitor wells, 0% = DMSO; hit rate 0.044% among 360,000; in the data active = survival enhancement above about 18%;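 also: cells exposed to compounds for 16 hours before the ATP read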
UCH37 DUB inh: inhibitors of human deubiquitinating enzyme UCH37. purified proteasome/UCH37, Ub-AMC cleavage fluorescence. inhibition, % (no concentration beside the values). hit rate 0.33% among 330,000. AID 588478;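 active = mean inhibition over replicate wells above about 20%, limit read from the data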;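 also: 0% = compound-free wells with enzyme and 100% = wells lacking proteasome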
Target sequence (Q9Y5K5 whole entry, looked up): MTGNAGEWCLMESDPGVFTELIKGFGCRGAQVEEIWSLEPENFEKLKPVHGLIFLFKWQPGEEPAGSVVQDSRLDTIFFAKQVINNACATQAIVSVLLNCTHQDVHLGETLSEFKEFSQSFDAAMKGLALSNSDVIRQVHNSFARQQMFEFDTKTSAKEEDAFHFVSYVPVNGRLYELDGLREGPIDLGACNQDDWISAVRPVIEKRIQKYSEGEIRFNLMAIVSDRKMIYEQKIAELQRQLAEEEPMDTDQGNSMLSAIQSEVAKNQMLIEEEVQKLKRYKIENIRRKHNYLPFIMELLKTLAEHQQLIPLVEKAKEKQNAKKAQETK
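Material: human UCH37 enzyme supplied as purified proteasome complex. Measure: % inhibition of Ub-AMC cleavage fluorescence. Medium: pH 7.4 Tris-HCl (50 mM) with ovalbumin, ATP-MgCl2, DTT. Times: 30 min preincubation with enzyme, 25 min cleavage at room temperature. Detection: AMC fluorescence intensity at 355/460 nm.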
CRFBP-R2 block: CRF-BP/CRF-R2 complex antagonism; HEK293 CRF-R2/CRF-BP, CRF-induced calcium fluorescence; inhibition, % at 11.8 µM; hit rate 0.59% among 350,000;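 active = inhibition of the ligand-induced calcium signal above about 50% at the single tested concentration, limit read from the data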
An asterisk follows results filed as active; · = not tested or not shown. A selection: hits, their analogues and other compounds. The true share with any hit is near 2.1%.

SMILES	CRFR2-BP ag	H9c2 protect	beta cell repl	iPSC survival up	UCH37 DUB inh	CRFBP-R2 block
Cc1cc(C)c2nc3nc(C)c(C)cc3c(N)c2c1	71*	2	-5	-1	-308	111*
COc1cccc(C=NNC(=O)c2c(C)nc3ccc(Br)cn23)c1	·	·	·	·	5	·
Cc1ccc(C(=O)C=CNc2ccc(C)c(C)c2)cc1	·	·	·	·	2	·
CC(=O)Oc1ccc2oc(/C=C/N(C)C)c([N+](=O)[O-])c2c1	0	-1	-3	-2	22*	44
Cc1cc(C)c(C)c(S(=O)(=O)N2CCC(C(=O)NNC(=O)c3ccccc3O)CC2)c1C	-1	66*	-7	0	-9	2
Cc1ccc(C=NNC(=O)c2nnn(-c3nonc3N)c2CN(C)C)o1	·	·	·	·	10	·
O=[N+]([O-])c1ccc(C2=NN(c3ccccc3)C(c3ccco3)C2)cc1 (stereo unspecified)	105*	-6	·	0	7	-92
O=C(c1cc(-c2cccnc2)nc2ccc(Br)cc12)N1CCN(c2ncccn2)CC1	3	59*	-1	-1	2	-42
Cc1cc(NC(=O)COc2nnc(-c3ccccc3)c3ccccc23)no1	-1	48*	-1	4	0	4
Cc1cc(C)cc(N=Cc2[nH]c3ccc(Br)c(Cl)c3c2O)c1	197*	-14	·	-1	11	-151
CCS(=O)(=O)c1ncc(Cl)c(C(=O)Nc2ccc(S(=O)(=O)N(C)c3ccccc3)cc2)n1	-1	-20	-7	21*	·	27
CC(=O)c1ccc(-c2[nH]c3ccccc3c2CCN2C(=O)c3ccccc3C2=O)cc1	-1	65*	·	1	·	-7
CC1CCN(CCCNC(=O)c2n[nH]c(=O)c3ccccc23)CC1	2	72*	0	4	0	-3
O=C(CNC(=O)c1cccc(Br)c1)NN=Cc1cccs1	·	·	·	·	2	·
Cn1cc(C=O)c2cc(F)ccc21	1	16	-2	2	3	12
CN1C(=O)C(N=Nc2ccc([N+](=O)[O-])cc2)SC1=S (stereo unspecified)	70*	-10	·	-2	7	68*
CCCCn1c(=O)c(C(=O)NN=Cc2ccc(F)cc2)c(O)c2ccccc21	·	·	·	·	-3	·
COc1cc(C=NNc2ccc(Cl)cc2)ccc1OC(=O)c1cccs1	·	·	·	·	5	·
Cc1ccc(NC(=O)c2noc3c2CCc2ccccc2-3)cc1	3	-16	-3	-1	3	-6
O=C(NN=C/C(Cl)=C/c1ccccc1)c1ccccc1F	·	·	·	·	4	·
CC[C@@]1(c2ccccc2)C(=O)N(C(=O)OC)N1C(=O)OC	2	2	3	-3	2	-7
COc1ccc(Cc2nnc(NC(=O)Nc3ccc(C)cc3)s2)cc1OC	2	-4	-2	0	-4	83*
O=C(CCN1C(=O)C2CC=CCC2C1=O)NC1CCCCC1 (stereo unspecified)	0	4	-5	0	0	3
COCCNC(=O)C(=O)NN=Cc1ccccc1C(F)(F)F	·	·	·	·	4	·
Cc1nnc(C)n1N=Cc1cccs1	·	·	·	·	2	·
SMILES	CRFR2-BP ag	H9c2 protect	beta cell repl	iPSC survival up	UCH37 DUB inh	CRFBP-R2 block
Cc1c(C=Nn2cnnc2)c2ccccc2n1CCOc1ccc(Cl)cc1	·	·	·	·	1	·
CC(C)COc1ccc(C(=NO)c2ccccc2)cc1	·	·	·	·	3	·
COc1cc(NC(=O)CSc2nc3c(C)ccc(C)c3cc2C)c(C(=O)O)cc1OC	0	10	0	2	6	99*
O=C(O)C(CC(=NO)c1ccc(Br)cc1)P(=O)(c1ccccc1)c1ccccc1 (stereo unspecified)	·	·	·	·	1	·
O=[N+]([O-])c1cc(-c2ccc(C(=S)N3CCOCC3)o2)ccc1Cl	1	-18	-5	-1	21*	-28
CCN(CC)c1ccc(C=NN2CCN(Cc3ccc(C)cc3C)CC2)c(O)c1	·	·	·	·	1	·
COc1ccc(/C=N/NC(=O)c2ccccc2NC(=O)c2ccco2)c(OC)c1	-3	4	-3	-1	·	111*
NNC(=O)c1cc2ccccc2cc1O	1	65*	0	-1	2	18
CC(=NNC(=O)c1ccncc1)c1ccc(NC(=O)c2ccc(Cl)cc2)cc1	·	·	·	·	-7	·
COc1cccc(C=Nn2c(SC)nnc2-c2ccccc2)c1O	·	·	·	·	3	·
Cc1nc2ccccc2n1-c1ccccc1	-3	5	-1	-1	4	-5
O=C(NC1CCCC1)C1CCC(CNS(=O)(=O)c2ccc(F)cc2)CC1 (stereo unspecified)	-2	1	0	0	3	89*
C=C(C)C1CC=C(C)C(=NNC(=O)CNc2ccc(C)cc2C)C1 (stereo unspecified)	·	·	·	·	1	·
Cc1nnc(C)n1/N=C/c1cccs1	1	25	2	0	·	55*
O=C(NC1(C(F)(F)F)C(=O)Nc2c1c(=O)[nH]c(=O)n2Cc1ccccc1)c1ccc(Cl)cc1 (stereo unspecified)	0	3	-3	1	·	62*
O=C(NCCCN1CCCCCC1)c1ccc2c(c1)NC(=O)C(N1CCOCC1)S2 (stereo unspecified)	0	-7	-3	-2	22*	11
O=C(NN=Cc1cc2c(cc1Br)OCO2)c1cccnc1	·	·	·	·	9	·
CCOC(=O)c1c(NC(=O)c2c(Br)cnn2C)c(C#N)nn1-c1ccccc1	0	12	-1	-3	-6	67*
CCOC(=O)C(CCCCOc1ccc([N+](=O)[O-])cc1)C(=O)OCC	-4	-9	-2	1	4	62*
CCCN1Cc2cccc(C(=O)NCc3cccs3)c2C1=O	1	0	3	-1	1	58*
Cc1cc(-n2c(C)cc(C(=O)CSc3nc4ccccc4c(=O)n3Cc3ccco3)c2C)no1	68*	4	-5	-1	1	-51
O=C(c1ccc(NS(=O)(=O)c2cccc([N+](=O)[O-])c2)cc1)N1CCCCCC1	6	-8	0	0	0	115*
COc1ccc2c(c1OC)C(=O)N1c3ccccc3COC21 (stereo unspecified)	-2	-18	-5	-2	2	67*
O=C(NN=Cc1ccc2c(c1)OCO2)c1ccc(Br)o1	·	·	·	·	-16	·
CCOC(=O)/C=c1/s/c(=C/c2ccc3cc(OC)ccc3c2)c(=O)n1CC(=O)NCc1ccc2c(c1)OCO2	64*	5	·	-2	-19	-11
O=C(NN=Cc1cccc(Oc2ccccc2)c1)c1ccccc1Br	·	·	·	·	6	·
O=C(OCC(=O)N1CCN(C(=O)c2ccco2)CC1)c1cc(-c2ccco2)nc2ccccc12	0	49*	-1	-1	-444	11
COc1ccc(CC(C)=NNC(=O)C2COc3ccccc3O2)cc1 (stereo unspecified)	·	·	·	·	2	·
COc1cccc(N=Nc2c(=O)[nH]n3c(=O)c4c([nH]c23)CCC4)c1	-1	12	-2	2	20*	13
CCC(C)(C)n1nnnc1C(c1cccc(C#N)c1)N1CCN(c2cccc(C)c2C)CC1 (stereo unspecified)	-2	-3	-2	0	1	51*
